Data taken from ChEMBL document CHEMBL4364301 (Eur J Med Chem, 2019).
pIC50: −log10 of the molar value.

Assays:
Format in all cases: functional
[1] = tested on: VCaP; test: Antiproliferative activity against human VCaP cells assessed as T/C value at 3.2 uM incubated for 96 hrs by propidium iodide based 2D monolayer assay
Summary of the method: (§1)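 Cells were kept in RPMI 1640 with 25 mM HEPES, 10% FCS and gentamicin at 37 °C under 5% CO2, and plated at 4,000-20,000 cells/well. After 24 h recovery, compound in medium or medium alone (control wells) was added at 10 half-log concentrations from 0.0032 to 100 µM, in triplicate, with at most 0.3% DMSO. After 96 h, wells were PBS-washed, stained with 7 µg/ml PI and 0.1% Triton X-100, and fluorescence read at 530/620 nm. IC50 came from a 4-parameter fit, geometric mean.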

[2] = tested on: LNCaP; test: Antiproliferative activity against human LNCAP cells assessed as T/C value at 3.2 x 10^-2 uM incubated for 96 hrs by propidium iodide based 2D monolayer assay; summary of the method: as §1
[3] = tested on: DU-145; test: Antiproliferative activity against human DU145 cells assessed as T/C value at 3.2 uM incubated for 96 hrs by propidium iodide based 2D monolayer assay; summary of the method: as §1
[4] = tested on: LNCaP; test: Antiproliferative activity against human LNCAP cells assessed as T/C value at 1 uM incubated for 96 hrs by propidium iodide based 2D monolayer assay; summary of the method: as §1
[5] = tested on: LNCaP; test: Antiproliferative activity against human LNCAP cells assessed as T/C value at 3.2 uM incubated for 96 hrs by propidium iodide based 2D monolayer assay; summary of the method: as §1
[6] = tested on: CWR22R; test: Antiproliferative activity against human 22Rv1 cells assessed as T/C value at 1 x 10^-2 uM incubated for 96 hrs by propidium iodide based 2D monolayer assay; summary of the method: as §1
[7] = tested on: DU-145; test: Antiproliferative activity against human DU145 cells assessed as T/C value at 1 x 10^-1 uM incubated for 96 hrs by propidium iodide based 2D monolayer assay
Summary of the method: as §1, with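 “After” for “Cells were kept in RPMI 1640 with 25 mM HEPES, 10% FCS and gentamicin at 37 °C under 5% CO2, and plated at 4,000-20,000 cells/well. After”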

[8] = tested on: DU-145; test: Antiproliferative activity against human DU145 cells assessed as reduction in cell growth incubated for 96 hrs by propidium iodide based 2D monolayer assay; conditions: DU-145, 96 h
Summary of the method: as §1, with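 “After” for “Cells were kept in RPMI 1640 with 25 mM HEPES, 10% FCS and gentamicin at 37 °C under 5% CO2, and plated at 4,000-20,000 cells/well. After”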

[9] = tested on: CWR22R; test: Antiproliferative activity against human 22Rv1 cells assessed as T/C value at 1 x 10^1 uM incubated for 96 hrs by propidium iodide based 2D monolayer assay; summary of the method: as §1
[10] = tested on: CWR22R; test: Antiproliferative activity against human 22Rv1 cells assessed as T/C value at 3.2 uM incubated for 96 hrs by propidium iodide based 2D monolayer assay; summary of the method: as §1
[11] = tested on: CWR22R; test: Antiproliferative activity against human 22Rv1 cells assessed as T/C value at 1 x 10^2 uM incubated for 96 hrs by propidium iodide based 2D monolayer assay; summary of the method: as §1
[12] = tested on: VCaP; test: Antiproliferative activity against human VCaP cells assessed as T/C value at 1 x 10^2 uM incubated for 96 hrs by propidium iodide based 2D monolayer assay; summary of the method: as §1
[13] = tested on: DU-145; test: Antiproliferative activity against human DU145 cells assessed as T/C value at 1 uM incubated for 96 hrs by propidium iodide based 2D monolayer assay
Summary of the method: as §1, with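 “After” for “Cells were kept in RPMI 1640 with 25 mM HEPES, 10% FCS and gentamicin at 37 °C under 5% CO2, and plated at 4,000-20,000 cells/well. After”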

[14] = tested on: LNCaP; test: Antiproliferative activity against human LNCAP cells assessed as T/C value at 1 x 10^1 uM incubated for 96 hrs by propidium iodide based 2D monolayer assay; summary of the method: as §1
[15] = tested on: LNCaP; test: Antiproliferative activity against human LNCAP cells assessed as T/C value at 3.2 x 10^-1 uM incubated for 96 hrs by propidium iodide based 2D monolayer assay; summary of the method: as §1
[16] = tested on: DU-145; test: Antiproliferative activity against human DU145 cells assessed as T/C value at 1 x 10^1 uM incubated for 96 hrs by propidium iodide based 2D monolayer assay
Summary of the method: as §1, with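 “After” for “Cells were kept in RPMI 1640 with 25 mM HEPES, 10% FCS and gentamicin at 37 °C under 5% CO2, and plated at 4,000-20,000 cells/well. After”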

[17] = tested on: LNCaP; test: Antiproliferative activity against human LNCAP cells assessed as T/C value at 1 x 10^-2 uM incubated for 96 hrs by propidium iodide based 2D monolayer assay; summary of the method: as §1
[18] = tested on: VCaP; test: Antiproliferative activity against human VCaP cells assessed as T/C value at 3.2 x 10^-1 uM incubated for 96 hrs by propidium iodide based 2D monolayer assay
Summary of the method: (§2)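 VCaP cells in RPMI 1640 with 10% FCS at 37 °C, 5% CO2, seeded 4,000–20,000 cells/well and left 24 h before dosing. Compounds from DMSO stocks were diluted in half-log steps in medium, 10 concentrations 0.0032–100 μM, triplicate wells, max 0.3% DMSO. After 96 h, cells were washed, stained with 7 μg/ml propidium iodide plus 0.1% Triton X-100 for 1–2 h at room temperature, and fluorescence read at ex 530/em 620 nm.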

[19] = tested on: CWR22R; test: Antiproliferative activity against human 22Rv1 cells assessed as T/C value at 1 uM incubated for 96 hrs by propidium iodide based 2D monolayer assay; summary of the method: as §1
[20] = tested on: CWR22R; test: Antiproliferative activity against human 22Rv1 cells assessed as T/C value at 3.2 x 10^-3 uM incubated for 96 hrs by propidium iodide based 2D monolayer assay; summary of the method: as §1
[21] = tested on: DU-145; test: Antiproliferative activity against human DU145 cells assessed as T/C value at 3.2 x 10^-1 uM incubated for 96 hrs by propidium iodide based 2D monolayer assay
Summary of the method: as §1, with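 “After” for “Cells were kept in RPMI 1640 with 25 mM HEPES, 10% FCS and gentamicin at 37 °C under 5% CO2, and plated at 4,000-20,000 cells/well. After”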

[22] = tested on: DU-145; test: Antiproliferative activity against human DU145 cells assessed as T/C value at 3.2 x 10^-3 uM incubated for 96 hrs by propidium iodide based 2D monolayer assay
Summary of the method: as §1, with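 “After” for “Cells were kept in RPMI 1640 with 25 mM HEPES, 10% FCS and gentamicin at 37 °C under 5% CO2, and plated at 4,000-20,000 cells/well. After”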

[23] = tested on: VCaP; test: Antiproliferative activity against human VCaP cells assessed as T/C value at 1 uM incubated for 96 hrs by propidium iodide based 2D monolayer assay; summary of the method: as §1
[24] = tested on: VCaP; test: Antiproliferative activity against human VCaP cells assessed as reduction in cell growth incubated for 96 hrs by propidium iodide based 2D monolayer assay; summary of the method: as §2
[25] = tested on: LNCaP; test: Antiproliferative activity against human LNCAP cells assessed as reduction in cell growth incubated for 96 hrs by propidium iodide based 2D monolayer assay
Summary of the method: as §1, with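 “After” for “Cells were kept in RPMI 1640 with 25 mM HEPES, 10% FCS and gentamicin at 37 °C under 5% CO2, and plated at 4,000-20,000 cells/well. After”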

[26] = tested on: CWR22R; test: Antiproliferative activity against human 22Rv1 cells assessed as T/C value at 3.2 x 10^-1 uM incubated for 96 hrs by propidium iodide based 2D monolayer assay; summary of the method: as §1
[27] = tested on: DU-145; test: Antiproliferative activity against human DU145 cells assessed as T/C value at 3.2 x 10^-2 uM incubated for 96 hrs by propidium iodide based 2D monolayer assay
Summary of the method: as §1, with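 “After” for “Cells were kept in RPMI 1640 with 25 mM HEPES, 10% FCS and gentamicin at 37 °C under 5% CO2, and plated at 4,000-20,000 cells/well. After”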

[28] = tested on: VCaP; test: Antiproliferative activity against human VCaP cells assessed as T/C value at 1 x 10^-1 uM incubated for 96 hrs by propidium iodide based 2D monolayer assay; summary of the method: as §1
[29] = tested on: CWR22R; test: Antiproliferative activity against human 22Rv1 cells assessed as T/C value at 1 x 10^-1 uM incubated for 96 hrs by propidium iodide based 2D monolayer assay; summary of the method: as §1
[30] = tested on: VCaP; test: Antiproliferative activity against human VCaP cells assessed as T/C value at 1 x 10^-2 uM incubated for 96 hrs by propidium iodide based 2D monolayer assay; summary of the method: as §1
[31] = tested on: DU-145; test: Antiproliferative activity against human DU145 cells assessed as T/C value at 1 x 10^2 uM incubated for 96 hrs by propidium iodide based 2D monolayer assay; summary of the method: as §1
[32] = tested on: VCaP; test: Antiproliferative activity against human VCaP cells assessed as T/C value at 3.2 x 10^-2 uM incubated for 96 hrs by propidium iodide based 2D monolayer assay; summary of the method: as §2

SMILES | T/C [1] | T/C [2] | T/C [3] | T/C [4] | T/C [5] | T/C [6] | T/C [7] | pIC50 [8] | T/C [9] | T/C [10] | T/C [11] | T/C [12] | T/C [13] | T/C [14] | T/C [15] | T/C [16] | T/C [17] | T/C [18] | T/C [19] | T/C [20] | further results
CC1(C)C(=O)N(c2cccc(S(F)(F)(F)(F)F)c2)C(=S)N1c1cccc(C(F)(F)F)c1 | 71% | 73% | 105% | 74% | 63% | 96% | 101% | 4.00 | 69% | 79% | 55% | 60% | 108% | 23% | 80% | 83% | 94% | 87% | 85% | 94% | IC70 [8]: > 100 µM; T/C [21]: 108%; T/C [22]: 101%; T/C [23]: 84%; pIC50 [24]: 4.00; IC70 [24]: > 100 µM; pIC50 [25]: 5.47; IC70 [25]: 4.31 µM; T/C [26]: 98%; T/C [27]: 96%; T/C [28]: 80%; T/C [29]: 96%; T/C [30]: 82%; T/C [31]: 76%; T/C [32]: 87%
CC(O)(COc1cccc(S(F)(F)(F)(F)F)c1)C(=O)Nc1ccc([N+](=O)[O-])c(C(F)(F)F)c1 (racemic) | 81 - 87% | 92 - 95% | 116% | 84 - 93% | 54 - 71% | 100 - 106% | 118 - 124% | 5.13 | 13 - 14% | 62 - 92% | 2 - 3% | 5 - 11% | 122 - 125% | 1 - 3% | 100 - 103% | 9 - 16% | 94 - 104% | 94 - 113% | 101 - 109% | 97 - 104% | IC70 [8]: 7.24 to 8.54 µM; T/C [21]: 121 - 129%; T/C [22]: 111 - 116%; T/C [23]: 94 - 108%; pIC50 [24]: 5.28; IC70 [24]: 7.82 to 8.69 µM; pIC50 [25]: 5.48; IC70 [25]: 4.37 to 5.15 µM; T/C [26]: 107 - 111%; T/C [27]: 116 - 124%; T/C [28]: 94 - 115%; T/C [29]: 106 - 110%; T/C [30]: 97 - 108%; T/C [31]: 1%; T/C [32]: 86 - 107%
CC(O)(COc1ccccc1C(F)(F)F)C(=O)Nc1ccc(S(F)(F)(F)(F)F)cc1 (racemic) | 19 - 45% | 88 - 94% | 15 - 117% | 25 - 60% | 2 - 7% | 99 - 104% | 108 - 127% | 5.15 | 1 - 6% | 2 - 9% | 1 - 2% | 5 - 10% | 88 - 127% | 1 - 2% | 83 - 84% | 1 - 20% | 85 - 89% | 73 - 91% | 9 - 81% | 101 - 106% | T/C [21]: 107 - 132%; T/C [22]: 102 - 112%; T/C [23]: 58 - 85%; pIC50 [24]: 5.51; pIC50 [25]: 5.92; T/C [26]: 69 - 110%; T/C [27]: 108 - 125%; T/C [28]: 75 - 96%; T/C [29]: 93 - 107%; T/C [30]: 87 - 102%; T/C [31]: 1%; T/C [32]: 87 - 93%
